An excerpt weighted towards active compounds, which were near 2.4% of everything screened.
T cruzi repl – inhibitors of intracellular T. cruzi growth, primary screen, luminescence, NIH3T3 host cells; T. cruzi beta-gal in NIH3T3, 90 h; inhibition, % (concentration not given with the values); actives 1.4% (n = 300,000);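 active = mean inhibition across valid replicates above about 55%, limit read from the data; inconclusive = mean below that limit but half or more replicates reach it; inactive = mean below it, under half of replicates reach it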;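 note: signal also drops with host cell toxicity which is not excluded here; 0% = plate median of DMSO wells and 100% = zero luminescence signal; higher percent means less beta-gal luminescence so fewer parasites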
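System – NIH/3T3 host cells with β-galactosidase reporter T. cruzi · Doses – single 50 nL compound addition per well in DMSO · Reagent – 5000 T. cruzi trypomastigotes/well · Medium – Low-serum DMEM with 2% FBS · Timing – ≥90 h infection period, 3 h prior cell attachment · Evaluation – parasite load inhibition, % · Technique – GalScreen luminescence, 60 min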
CTSL1 counter – Fasciola hepatica cathepsin L1 inhibitors, primary screen, counter-screen for PFM18AAP inhibitor project, biochemical, QFRET, fluorogenic peptide substrate | recombinant F. hepatica cathepsin L1, Z-Leu-Arg-MCA fluorescence | inhibition, % at 5.96 µM | actives 0.49% (n = 300,000) | AID 1906, 2009;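 active = inhibition above the mean of all tested compounds plus 3 SD, set per screening campaign, cut at about 17% in these data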;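 note: 0% = plate median of test compound wells and 100% = 1 µM Z-Phe-Ala-diazomethylketone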
pCIP destab – p/CIP-EGFP fusion destabilizers, primary screen, fluorescence, F442A cells. Q05BA5. 16 h. decrease of EGFP signal, % at 10 µM. actives 0.01% (n = 290,000);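 active = EGFP signal decrease of at least 30% at 10 µM or well 3 SD below plate mean, unless failing retest; inactive = the rest, including hits failing retest or dose response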
Cardio protect – cardioprotection against H2O2-induced cell death, primary screen, uHTS, H9c2 cells, ATPLite luminescence; protection from H2O2 cell death, % at 20 µM; actives 0.63% (n = 360,000); H9c2 cardiomyocytes, H2O2 injury protection, 2 h;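 active = compounds giving at least 50% protection of heart cells from peroxide-induced death in the single-dose screen, raw or plate-pattern-corrected value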;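 note: 0% = DMSO wells with peroxide and 100% = DMSO wells without peroxide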
GASC-1 inh – inhibitors of GASC-1 histone demethylase, primary screen, biochemical, fluorescence, DELFIA europium; GST-JMJD2C(1-420) H3K9me3 demethylation; Lysine-specific demethylase 4C (Homo sapiens), Q9H3R0; inhibition, % at 2.35 µM; actives 0.069% (n = 330,000);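 active = more than half of a compound's replicate wells show inhibition beyond 50%, single wells judged on their own value; inconclusive = some, but no more than half, of replicates pass 50% inhibition; inactive = no replicate passes 50% inhibition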;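 note: signal counts dimethyl H3K9 product captured on neutravidin plate; 0% = median of DMSO wells and 100% = 0.3 times that DMSO median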
PP5 inh – PP5 phosphatase inhibitors, primary screen, biochemical, fluorescence. Serine/threonine-protein phosphatase 5 (Homo sapiens), P53041. purified PP5c, OMFP substrate fluorescence. inhibition, % at 6.7 µM. actives 0.18% (n = 320,000);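 active = inhibition above the campaign's mean inhibition across all tested compounds plus 3 SD, cut at about 9.5% in these data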;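 note: 0% = DMSO only and 100% = 100 µM cantharidin control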
An asterisk follows results filed as active; ? = inconclusive; · = no result given.

SMILES	T cruzi repl	CTSL1 counter	pCIP destab	Cardio protect	GASC-1 inh	PP5 inh
COCCN(C(=O)CSc1nnc(-c2ccco2)n1C)c1c(N)n(CC(C)C)c(=O)[nH]c1=O	·	·	·	6.5	-26.1	1.2
NNC(=O)c1nn(-c2ccc(Cl)cc2)ccc1=O	-4.3	4.2	11.9	5.6	55.0*	-0.8
COC(=O)C1CCN(C(=O)COC(=O)/C=C/c2ccc(O)c(OC)c2)CC1	·	·	·	3.7	3.0	·
CCCC(C(=O)NC1CCCC1)N(CC1CCCO1)C(=O)CNS(=O)(=O)c1ccccc1 (stereo not drawn)	6.9	5.4	-12.3	-1.3	-3.6	1.4
S=C(N/N=C/c1ccc(Cl)cc1)N1CCOCC1	14.3	19.5*	5.7	13.2	-0.7	1.1
COc1cc(CNCCN2CCOCC2)ccc1OCc1ccc(Cl)cc1	49.5	6.3	-4.4	2.4	-4.8	-1.9
Cn1c(=O)n(C)c2cc(NC(=O)CCl)ccc21	21.9	23.9*	-2.8	0.2	-9.4	3.4
CC(NS(=O)(=O)c1ccc2[nH]c(=O)[nH]c2c1)c1ccc(F)cc1 (stereo not drawn)	·	·	·	-8.5	·	·
O=C(COc1ccccc1)NCC1(N2CCCCC2)CCCCC1	0.6	28.2*	1.9	5.9	-9.1	-0.8
CCOc1ccc(CN(C)CC(=O)Nc2cccc(S(=O)(=O)N(C)c3ccccc3)c2)cc1	72.8*	-0.3	-1.2	6.9	-14.0	0.8
COC(=O)C1CCN(S(=O)(=O)CCNC(=O)c2ccccc2)CC1	·	·	·	1.2	·	·
Cc1ccc2oc(C(=O)N3CCC(O)(c4ccccc4)CC3)c(C)c2c1	13.0	2.2	-5.9	-2.9	1.1	4.0
O=C1[C@@H]2Cc3c([nH]c4ccccc34)C(c3cccc([N+](=O)[O-])c3)N2C(=O)CN1C1CCN(Cc2ccccc2)CC1 (stereo partly drawn)	70.9*	3.0	-5.5	-20.5	-10.2	6.1
O=C(CSc1nc(C2CC2)nc2ccccc12)N1c2ccccc2Sc2ccccc21	58.6*	1.1	5.9	0.4	-0.5	1.5
Cc1cc(O)c(C(C)C)cc1C1(c2cc(C(C)C)c(O)cc2C)OC(=O)c2ccccc21	77.0*	-1.1	5.3	-16.9	-10.7	6.7
C=CCn1c(O)c(N=NC(=S)Nc2cccc(OC)c2)c2ccccc21	59.3*	3.2	-5.7	38.6	-15.8	2.2
CCOC(=O)C(=O)N(C)c1c(CC)nc2c(OCc3ccccc3)cccn12	·	·	·	-2.1	·	·
CC(=O)c1c(C)[nH]c(C(=O)OCC(=O)N2CCc3ccccc3C2)c1C	·	·	·	-10.4	1.0	2.3
COc1cccc(/C=N/NC(=O)c2[nH]c(C)c(C(=O)N/N=C/c3cccc(OC)c3)c2C)c1	-18.2	4.1	-6.8	55.8*	-5.8	0.2
CN(CC(=O)Nc1ccccc1Cl)C(=O)Cn1cnc2ccccc2c1=O	·	·	·	7.8	·	·
NC(N)=N/N=C(\N=Nc1ccccc1)c1ccc(Cl)cc1	·	·	·	-18.8	·	·
CCOC(=O)c1cnc(Nc2nc3ccccc3o2)nc1CSC(=S)N(CC)CC	61.2*	3.1	2.9	15.8	-7.2	2.0
C=CCOc1ccc(C(=O)Nc2ccccc2C(=O)NCc2cccnc2)cc1	0.2	1.4	-13.6	-1.7	10.1	-0.7
CC(=CC(=O)c1ccccc1)c1ccccc1	·	·	·	1.4	·	·
Cc1ccccc1OCC(=O)OCC(=O)c1ccc[nH]1	·	·	·	-5.1	-1.4	-2.7
SMILES	T cruzi repl	CTSL1 counter	pCIP destab	Cardio protect	GASC-1 inh	PP5 inh
COc1ccc(C(=O)N/C(=C\c2cn(C)c3ccccc23)C(=O)NCCCN2CCOCC2)cc1	16.8	2.7	4.0	-8.2	2.0	3.1
CCOC(=O)C1CCCN(S(=O)(=O)c2ccc(Br)s2)C1 (stereo not drawn)	13.9	16.6*	-5.5	-2.5	2.0	4.4
O=C(Nc1nc(-c2ccccc2)cs1)C1CCCN(S(=O)(=O)c2ccccc2)C1 (stereo not drawn)	60.7*	0.5	-26.9	-7.5	92.1	5.6
COc1ccccc1/C=N/NC(=O)c1ccc(CN2C(=O)c3cccc4cccc2c34)cc1	-13.3	17.9*	-4.5	-1.3	7.5	0.7
C/C(Cn1cnc([N+](=O)[O-])n1)=N\NC(=O)c1cccnc1	38.6	-3.6	6.3	-1.0	2.9	0.0
CC(C)Oc1ccc(Br)cc1/C=N\NC(N)=S	-2.8	46.6*	-8.2	-5.2	-6.0	-1.6
Cc1ccc(-c2n[nH]c(=O)c3ccccc23)cc1S(=O)(=O)NCCO	-2.6	0.1	7.5	75.6*	4.6	-0.7
N#CC(NC(=O)OCc1ccccc1)c1ccccc1 (stereo not drawn)	6.1	-2.3	·	3.5	?	0.6
Cc1ccc(C(O)(C(=O)NN(C(=O)c2ccccc2)c2ccccc2)c2ccc(C)cc2)cc1	6.6	0.3	7.1	-3.3	-10.3	-0.8
CC(=O)Oc1ccc2c(=O)c(Oc3ccccc3)c(C)oc2c1OC(C)=O	-11.4	-4.0	0.3	64.6*	-29.3	-1.8
COc1ccc2ccccc2c1/C=N/N1C(=O)CSC1=S	-11.6	2.3	-22.6	-1.4	25.1	-0.8
CCN(CC)c1ccc2c(Cl)c(Br)c(=O)oc2c1	59.4*	3.4	-98.8	-12.1	4.2	2.7
O=C(CC(c1ccco1)C1CCCCC1=O)c1ccco1 (stereo not drawn)	-8.8	63.6*	-12.5	-3.4	10.0	1.3
C=CCOc1ccccc1CN1CCCC(CCC(=O)N(C)CCc2ccccn2)C1 (stereo not drawn)	56.4*	-0.8	-6.1	-4.5	6.0	0.3
CC(C)(O)C(=O)NN(Cc1ccccc1)c1ccccc1	-7.0	-4.9	1.6	7.1	-2.4	1.8
CC(C)CCN(C(=O)c1cn2ccccc2n1)c1c(N)n(Cc2ccccc2)c(=O)[nH]c1=O	·	·	·	0.2	·	·
C/C(Cn1cnc([N+](=O)[O-])n1)=N\NC(=O)c1ccccc1O	55.9*	-2.3	-17.1	11.2	-13.5	2.2
CCOc1ccc(/C=N/NC(=O)CN2CCCCC2)cc1OCC	-10.5	-0.1	-25.2	-3.4	-13.8	3.9
Clc1cccc(OCCN2CCNCC2)c1	57.8*	0.7	-7.0	3.0	-3.0	2.0
CCOc1cc(N2CCOCC2)c(OCC)cc1NC(=O)CN1CCCC(C)C1 (stereo not drawn)	15.3	45.4*	6.7	0.9	1.5	1.7
COC(=O)C(C)NC(=O)C1CCCN1C(=O)CNC(=O)OCc1ccccc1 (stereo not drawn)	-9.0	-4.3	-13.8	-4.1	-17.0	-1.1
COc1ccc(NC(=O)c2cc(-c3ccncc3)nc3ccccc23)c(OC)c1	·	·	·	24.4	0.6	·

Screening data: PubChem, several laboratories
